Assay results as given in ChEMBL document CHEMBL1250467, “Design, synthesis, and anticonvulsant activity of new N-Mannich bases derived from spirosuccinimides and spirohydantoins” (Bioorg Med Chem, 2010).
Active and inactive are the calls of the source. The calls are words filed in the database; no cut-off is given here.

Legend:
Rattus norvegicus [1] = species: Rattus norvegicus; test: Protection index, ratio of TD50 for Sprague-Dawley rat by rotarod test to ED50 for Sprague-Dawley rat by maximal electroshock test; type: functional
Method in brief: (§1)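 Male Sprague–Dawley rats dosed orally (0.5% methylcellulose/water suspension), groups of eight, tested at the previously estimated time of peak effect. Doses varied until at least three points lay in the 10–90% range of protection (MES, scPTZ) or minimal rotarod neurotoxicity. ED50/TD50 with 95% confidence intervals came from regression; PI = TD50/ED50.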

Rattus norvegicus [2] = test: Anticonvulsant activity in po dosed Sprague-Dawley rat assessed as protection against maximal electroshock-induced seizures; type: functional; method in brief: as §1
Mus musculus [3] = test: Anticonvulsant activity in ip dosed CF1 albino mouse assessed as dose required to protect against subcutaneous pentylenetetrazole-induced seizures after 0.5 hrs; type: functional
Method in brief: (§2)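 Male CF-1 mice; compounds suspended in 0.5% methylcellulose/water and injected ip at 30, 100 and 300 mg/kg. MES, scPTZ (pentylenetetrazole 85 mg/kg sc at the test time) and rotarod neurotoxicity were scored at 0.5 and 4 h. Value is the lowest dose active or toxic in half or more of the animals; signs such as ataxia or tremor were recorded.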

Rattus norvegicus [4] = test: Anticonvulsant activity in Sprague-Dawley rat assessed as protection against subcutaneous pentylenetetrazole-induced seizures at 50 mg/kg po after 1 hr; type: functional
Method in brief: (§3)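 Oral fixed dose of 50 mg/kg in male Sprague–Dawley rats (0.5% methylcellulose/water suspension), four rats per group. Pentylenetetrazole 70 mg/kg given sc at each test time (0.25, 0.5, 1, 2, 4 h); protection from clonic seizures counted per four rats, with motor impairment studied in parallel.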

Rattus norvegicus [5] = test: Anticonvulsant activity in Sprague-Dawley rat assessed as protection against subcutaneous pentylenetetrazole-induced seizures at 50 mg/kg po after 4 hrs; type: functional; method in brief: as §3
Mus musculus [6] = test: Neurotoxicity in CF1 albino mouse at 300 mg/kg, ip after 0.5 hrs by rotarod test; type: toxicity, organism-based; set-up: dose 300 mg/kg, route intraperitoneal; conditions: in vivo; method in brief: as §2
[7] = Neurotoxicity in po dosed Sprague-Dawley rat by rotarod test; type: toxicity, organism-based; conditions: in vivo; method in brief: as §1
Rattus norvegicus [8] = test: Anticonvulsant activity in Sprague-Dawley rat assessed as protection against subcutaneous pentylenetetrazole-induced seizures at 50 mg/kg po after 2 hrs; type: functional; method in brief: as §3
Rattus norvegicus [9] = test: Anticonvulsant activity in Sprague-Dawley rat assessed as protection against subcutaneous pentylenetetrazole-induced seizures at 50 mg/kg po after 0.5 hrs; type: functional; method in brief: as §3
Mus musculus [10] = test: Anticonvulsant activity in CF1 albino mouse assessed as protection against maximal electroshock-induced seizures at 300 mg/kg, ip after 0.5 hrs; type: functional, organism-based; set-up: dose 300 mg/kg; method in brief: as §2
Mus musculus [11] = test: Anticonvulsant activity in CF1 albino mouse assessed as protection against maximal electroshock-induced seizures at 300 mg/kg, ip after 4 hrs; type: functional, organism-based; set-up: dose 300 mg/kg; method in brief: as §2
Rattus norvegicus [12] = test: Anticonvulsant activity in Sprague-Dawley rat assessed as protection against subcutaneous pentylenetetrazole-induced seizures at 50 mg/kg po after 0.25 hrs; type: functional, organism-based; set-up: dose 50 mg/kg; method in brief: as §3
Mus musculus [13] = test: Neurotoxicity in CF1 albino mouse at 300 mg/kg, ip after 4 hrs by rotarod test; type: toxicity, organism-based; set-up: dose 300 mg/kg, route intraperitoneal; conditions: in vivo; method in brief: as §2
Mus musculus [14] = test: Anticonvulsant activity in ip dosed CF1 albino mouse assessed as dose required to protect against subcutaneous pentylenetetrazole-induced seizures after 4 hrs; type: functional; method in brief: as §2
Rattus norvegicus [15] = test: Anticonvulsant activity in po dosed Sprague-Dawley rat assessed as protection against subcutaneous pentylenetetrazole-induced seizures; type: functional; method in brief: as §1
Rattus norvegicus [16] = test: Anticonvulsant activity in Sprague-Dawley rat assessed as protection against maximal electroshock-induced seizures at 30 mg/kg po after 1 hr; type: functional
Method in brief: (§4)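 Male Sprague–Dawley rats, four per group, given 30 mg/kg orally as a 0.5% methylcellulose/water suspension. MES protection scored at 0.25, 0.5, 1, 2 and 4 h after dosing, motor impairment checked in parallel; data are the number of the four rats protected.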

Rattus norvegicus [17] = test: Anticonvulsant activity in Sprague-Dawley rat assessed as protection against maximal electroshock-induced seizures at 30 mg/kg po after 2 hrs; type: functional; method in brief: as §4
Mus musculus [18] = test: Anticonvulsant activity in ip dosed CF1 albino mouse assessed as dose required to protect against maximal electroshock-induced seizures after 4 hrs; type: functional; method in brief: as §2
Rattus norvegicus [19] = test: Anticonvulsant activity in Sprague-Dawley rat assessed as protection against maximal electroshock-induced seizures at 30 mg/kg po after 0.5 hrs; type: functional; method in brief: as §4
Mus musculus [20] = test: Anticonvulsant activity in CF1 albino mouse assessed as protection against subcutaneous pentylenetetrazole-induced seizures at 300 mg/kg, ip after 4 hrs; type: functional, organism-based; set-up: dose 300 mg/kg; method in brief: as §2
Mus musculus [21] = test: Anticonvulsant activity in ip dosed CF1 albino mouse assessed as dose required to protect against maximal electroshock-induced seizures after 0.5 hrs; type: functional; method in brief: as §2
Mus musculus [22] = test: Neurotoxicity in CF1 albino mouse assessed as unable to grasp rotarod at 300 mg/kg, ip after 4 hrs by rotarod test; type: toxicity, organism-based; set-up: dose 300 mg/kg, route intraperitoneal; conditions: in vivo; method in brief: as §2
Rattus norvegicus [23] = test: Anticonvulsant activity in Sprague-Dawley rat assessed as protection against maximal electroshock-induced seizures at 30 mg/kg po after 4 hrs; type: functional; method in brief: as §4
Rattus norvegicus [24] = test: Anticonvulsant activity in Sprague-Dawley rat assessed as protection against maximal electroshock-induced seizures at 30 mg/kg po after 0.25 hrs; type: functional; method in brief: as §4
Mus musculus [25] = test: Anticonvulsant activity in CF1 albino mouse assessed as protection against subcutaneous pentylenetetrazole-induced seizures at 300 mg/kg, ip after 0.5 hrs; type: functional, organism-based; set-up: dose 300 mg/kg; method in brief: as §2
Mus musculus [26] = test: Neurotoxicity in ip dosed CF1 albino mouse assessed as dose required to cause toxicity after 4 hrs by rotarod test; type: organism-based; conditions: in vivo; method in brief: as §2
Mus musculus [27] = test: Neurotoxicity in ip dosed CF1 albino mouse assessed as dose required to cause toxicity after 0.5 hrs by rotarod test; type: organism-based; conditions: in vivo; method in brief: as §2
[28] = Displacement of [3H]batrachotoxin from neurotoxin site 2 of voltage-gated sodium channel in rat forebrain tissue; conditions: read-out: IC50
Rattus norvegicus [29] = test: Anticonvulsant activity in po dosed Sprague-Dawley rat assessed as time required to peak protection against seizures; type: functional
Mus musculus [30] = test: Anticonvulsant activity in CF1 albino mouse assessed as protection against electrically-induced seizure at 100 mg/kg, ip after 1 hr by 6Hz psychomotor seizure test; type: functional
Method in brief: (§5)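 Male CF-1 mice, compound suspended in 0.5% methylcellulose/water, given ip at 100 mg/kg; four mice per time point (0.25, 0.5, 1, 2, 4 h). Corneal stimulation with 0.2 ms monopolar rectangular pulses at 6 Hz for 3 s from a constant-current device, mice manually restrained. A mouse counted as protected if normal exploratory behaviour resumed within 10 s; motor impairment was noted alongside.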

Mus musculus [31] = test: Anticonvulsant activity in CF1 albino mouse assessed as protection against electrically-induced seizure at 100 mg/kg, ip after 0.5 hrs by 6Hz psychomotor seizure test; type: functional, organism-based; set-up: dose 100 mg/kg; method in brief: as §5
Rattus norvegicus [32] = test: Anticonvulsant activity in Sprague-Dawley rat assessed as protection against pilocarpine-induced status epilepticus at 600 mg/kg, ip measured after clonus of one of the fore limbs seizure stage; type: functional, organism-based; set-up: dose 600 mg/kg
Method in brief: (§6)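 Male Sprague–Dawley rats (150–180 g) received compound ip at 600 mg/kg, then a challenge dose of pilocarpine. Seizure severity graded on the Racine scale; rats were scored as protected or not, and body weight change was taken 24 h after the first stage III seizure.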

Rattus norvegicus [33] = test: Toxicity in Sprague-Dawley rat assessed as change in body weight at 600 mg/kg, ip measured after 24 hrs of clonus of one of the fore limbs seizure stage in protected rat; type: organism-based; set-up: dose 600 mg/kg, route intraperitoneal; conditions: in vivo; method in brief: as §6
Mus musculus [34] = test: Anticonvulsant activity in CF1 albino mouse assessed as protection against electrically-induced seizure at 100 mg/kg, ip after 4 hrs by 6Hz psychomotor seizure test; type: functional; conditions: route intraperitoneal; method in brief: as §5
Rattus norvegicus [35] = test: Anticonvulsant activity in Sprague-Dawley rat assessed as protection against pilocarpine-induced status epilepticus at 600 mg/kg, ip; type: functional, organism-based; set-up: dose 600 mg/kg; method in brief: as §6
Mus musculus [36] = test: Anticonvulsant activity in CF1 albino mouse assessed as protection against electrically-induced seizure at 100 mg/kg, ip after 0.25 hrs by 6Hz psychomotor seizure test; type: functional, organism-based; set-up: dose 100 mg/kg; method in brief: as §5
Rattus norvegicus [37] = test: Toxicity in Sprague-Dawley rat assessed as change in body weight at 600 mg/kg, ip measured after 24 hrs of clonus of one of the fore limbs seizure stage in non-protected rat; type: organism-based; set-up: dose 600 mg/kg, route intraperitoneal; conditions: in vivo; method in brief: as §6
Mus musculus [38] = test: Anticonvulsant activity in CF1 albino mouse assessed as protection against electrically-induced seizure at 100 mg/kg, ip after 2 hrs by 6Hz psychomotor seizure test; type: functional, organism-based; set-up: dose 100 mg/kg; method in brief: as §5

Row | SMILES | PI (Rattus norvegicus [1]) | ED50 (Rattus norvegicus [2]) [mg/kg] | TD50 [7] [mg/kg] | Activity (Mus musculus [13]) | Activity (Rattus norvegicus [16]) | Activity (Rattus norvegicus [17]) [%] | Activity (Mus musculus [18]) [mg/kg] | Activity (Rattus norvegicus [19]) | Activity (Mus musculus [20]) | Activity (Mus musculus [21]) [mg/kg] | Activity (Rattus norvegicus [23]) [%] | Activity (Rattus norvegicus [24]) | Activity (Mus musculus [25]) | Activity (Mus musculus [26]) [mg/kg] | Activity (Mus musculus [27]) [mg/kg] | also measured
1 | O=C1CC2(CCc3ccccc3C2)C(=O)N1CCN1CCN(c2cccc(C(F)(F)F)c2)CC1 (stereo unspecified) | 1.95 | 205 |  |  |  |  |  |  |  |  |  |  |  |  |  | 
2 | CCC1(C)CC(=O)NC1=O (stereo unspecified) [ETHOSUXIMIDE] | >2.99 | > 500 | > 500 | Non-toxic |  |  |  |  |  |  |  |  |  |  |  | Activity (Mus musculus [3]): 100 mg/kg; Activity (Rattus norvegicus [4]): 25%; Activity (Rattus norvegicus [5]): inactive; Activity (Mus musculus [6]): Non-toxic; Activity (Rattus norvegicus [8]): 25%; Activity (Rattus norvegicus [9]): 50%; Activity (Mus musculus [10]): inactive; Activity (Mus musculus [11]): inactive; Activity (Rattus norvegicus [12]): inactive; Activity (Mus musculus [14]): 300 mg/kg; ED50 (Rattus norvegicus [15]): 167 mg/kg
3 | O=C1CC2(CCc3ccccc3C2)C(=O)N1CN1CCN(CCO)CC1 (stereo unspecified) |  |  |  | Non-toxic | inactive | 25 | 100 | 25% | inactive | 100 | 50 | 25% |  |  |  | Activity (Mus musculus [3]): 300 mg/kg; Activity (Mus musculus [22]): Non-toxic
4 | O=C1CC2(CCc3ccccc3C2)C(=O)N1CN1CCN(c2ccccc2)CC1 (stereo unspecified) |  |  |  |  |  |  |  |  | inactive |  |  |  | inactive | 300 | 100 | Activity (Mus musculus [10]): inactive; Activity (Mus musculus [11]): inactive
5 | O=C1NC2(CCc3ccccc3C2)C(=O)N1CN1CCN(c2cccc(C(F)(F)F)c2)CC1 (stereo unspecified) |  |  |  |  |  |  | 30 |  | inactive | 300 |  |  | inactive | 30 | 100 | 
6 | O=C1NC(=O)C(c2ccccc2)(c2ccccc2)N1 [PHENYTOIN] | >3.6 |  | > 100 |  | 75% | 75 | 30 | 100% | inactive | 30 | 75 | 25% | inactive | 100 | 100 | IC50 [28]: 40 µM; Time (Rattus norvegicus [29]): 1 h; ED50 (Rattus norvegicus [15]): > 500 mg/kg
7 | O=C1CC2(CCc3ccccc3C2)C(=O)N1CN1CCN(c2cccc(Cl)c2)CC1 (stereo unspecified) | 25.55 | 19.6 | > 500 | Non-toxic | 25% | 50 | 100 | inactive | inactive | 300 | 50 | inactive | inactive |  | 300 | Activity (Mus musculus [30]): inactive; IC50 [28]: 2.45 µM; Activity (Mus musculus [31]): inactive; Activity (Rattus norvegicus [32]): inactive; Activity (Rattus norvegicus [33]): Non-toxic; Activity (Mus musculus [34]): 50%; Activity (Rattus norvegicus [35]): inactive; Time (Rattus norvegicus [29]): 6 h; Activity (Mus musculus [36]): inactive; Activity (Rattus norvegicus [37]): 20.6 g; Activity (Mus musculus [38]): inactive
